Columns and labels:
[1] = molecular target: T1, Glutamate receptor 1 (Homo sapiens, UniProt P42261); experiment: (§1) Antagonist activity at human iGluA1 receptor flop isoform expressed in CHO-S cells coexpressing TARP gamma-2 assessed as inhibition of glutamate-induced increase in intracellular calcium levels after 2 mins followed by cyclothiazide/glutamate addition by fluo-4 AM dye based fluorescence imaging plate reader method; type: cell-based
[2] = molecular target: T2, Cytochrome P450 1A2 (Homo sapiens, UniProt P05177); experiment: Inhibition of human CYP1A2; type: ADME
T2 sequence (P05177 whole entry): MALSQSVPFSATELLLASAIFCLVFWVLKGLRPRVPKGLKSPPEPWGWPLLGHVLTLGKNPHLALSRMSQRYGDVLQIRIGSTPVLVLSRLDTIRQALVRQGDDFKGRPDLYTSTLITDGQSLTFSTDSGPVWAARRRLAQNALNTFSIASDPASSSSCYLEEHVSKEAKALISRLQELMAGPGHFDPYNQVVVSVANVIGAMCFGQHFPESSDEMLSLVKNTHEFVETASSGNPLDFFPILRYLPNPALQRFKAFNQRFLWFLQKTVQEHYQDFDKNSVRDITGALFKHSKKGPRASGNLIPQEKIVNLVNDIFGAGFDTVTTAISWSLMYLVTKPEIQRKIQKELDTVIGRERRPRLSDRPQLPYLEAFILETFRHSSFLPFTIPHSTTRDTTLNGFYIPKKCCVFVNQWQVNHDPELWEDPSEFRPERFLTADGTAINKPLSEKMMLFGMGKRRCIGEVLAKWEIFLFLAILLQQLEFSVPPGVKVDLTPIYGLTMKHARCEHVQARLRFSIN

[3] = molecular target: T1, Glutamate receptor 1; experiment: as §1, with “gamma-8 and human EAAT3” for “gamma-2”; type: cell-based
How it was run: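 Transiently transfected CHO-S cells (human GluA1Q flop with TARP γ-8 and human EAAT3, DNA ratio 2:3), frozen, thawed, plated overnight at 37 °C; Fluo-4 AM loading 2 h at 22 °C. Compound added, then 2 min later glutamate (5 μM final); cyclothiazide (20 μM) plus glutamate (45 μM) 2 min after. FLIPR Ca2+ read; inhibition relative to 167 μM nonselective antagonist and buffer baseline; four-parameter logistic IC50; mean ± SEM, n ≥ 2.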

[4] = Clearance in rat; type: ADME, organism-based; details: in vivo
[5] = molecular target: T1, Glutamate receptor 1; experiment: Antagonist activity at human iGluA1 receptor flip isoform expressed in CHO-S cells assessed as inhibition of glutamate-induced increase in intracellular calcium levels after 2 mins followed by cyclothiazide/glutamate addition by fluo-4 NW dye based fluorescence imaging plate reader method; type: cell-based
[6] = molecular target: T2, Cytochrome P450 1A2; experiment: Induction of CYP1A2 in human hepatocytes at 0.2 to 20 uM compared to omeprazole; type: ADME, cell-based, Hepatocyte
How it was run: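 Human hepatocytes treated over a concentration range; CYP1A2 fold induction expressed as percent of omeprazole; >30% taken as induction, <15% as none.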

[7] = tested on: Hepatocyte; experiment: Drug metabolism in rat hepatocytes assessed as glucuronidation; type: ADME, cell-based
[8] = tested on: Hepatocyte; experiment: Drug metabolism in human hepatocytes assessed as oxidative metabolite formation; type: ADME, cell-based
[9] = tested on: Hepatocyte; experiment: Drug metabolism in rat hepatocytes assessed as oxidative metabolite formation; type: ADME, cell-based
[10] = tested on: Hepatocyte; experiment: Drug metabolism in human hepatocytes assessed as glucuronidation; type: ADME, cell-based
[11] = molecular target: T1, Glutamate receptor 1; experiment: Antagonist activity at human iGluA1 receptor flop isoform expressed in CHO-S cells coexpressing TARP gamma-3 assessed as inhibition of glutamate-induced increase in intracellular calcium levels after 2 mins followed by cyclothiazide/glutamate addition by fluorescence imaging plate reader method; type: cell-based
How it was run: (§2)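 Human GluA1 flop transiently co-expressed with the TARP subtype in CHO-S cells. Frozen cells were thawed, plated at 50,000 cells/well and cultured overnight at 37 °C. Buffer was HBSS with 20 mM HEPES pH 7.4, 2.5 mM probenecid and 4 mM CaCl2. Compound was added, then cyclothiazide (20 μM final) plus glutamate (45 μM final). FLIPR Ca2+ read, normalised to full antagonist block and buffer baseline. Four-parameter IC50; mean ± SEM, n ≥ 2.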

[12] = molecular target: T1, Glutamate receptor 1; experiment: Antagonist activity at human iGluA1 receptor flop isoform expressed in CHO-S cells coexpressing TARP gamma-4 assessed as inhibition of glutamate-induced increase in intracellular calcium levels after 2 mins followed by cyclothiazide/glutamate addition by fluorescence imaging plate reader method; type: cell-based; how it was run: as §2
[13] = tested on: Rattus norvegicus; experiment: Anticonvulsant activity in po dosed Sprague-Dawley rat assessed as inhibition of pentylenetetrazole-induced clonic convulsions administered 30 mins prior to PTZ dosing measured over 30 mins; type: functional
[14] = tested on: Rattus norvegicus; experiment: Toxicity in Sprague-Dawley rat assessed as motor impairment at 30 mg/kg, po by inverted screen test; type: organism-based; details: in vivo
How it was run: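 Oral dosing in rats, then inverted screen motor-function score. Plasma exposure measured. Mean ± SEM of ≥4 rats/group, compared with vehicle control.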

[15] = tested on: Rattus norvegicus; experiment: Protective index, ratio of TD50 for motor impairment to ED50 for inhibition of pentylenetetrazole-induced clonic convulsions in po dosed Sprague-Dawley rat
How it was run: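 PI = inverted screen TD50 divided by PTZ ED50. For the ED50, rats were dosed orally 30 min before PTZ (35 mg/kg, sc), with n = 10 per group. Read-out was % block of clonic convulsions; ED50 given with 95% confidence limits.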

[16] = AUC in rat plasma at 30 mg/kg, po measured on day 1; type: ADME, organism-based
[17] = Cmax in rat plasma at 30 mg/kg, po measured on day 4; type: ADME, organism-based; design: dose 30 mg/kg, route oral
How it was run: (§3)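 Rats dosed orally at 30 mg/kg for 4 days; plasma Cmax and AUC determined.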

[18] = Cmax in rat plasma at 30 mg/kg, po measured on day 1; type: ADME, organism-based; design: dose 30 mg/kg, route oral
[19] = AUC in rat plasma at 30 mg/kg, po measured on day 4; type: ADME, organism-based; how it was run: as §3
[20] = tested on: UGT; experiment: Drug metabolism assessed as UGT-mediated compound glucuronidation in rat liver microsomes; type: ADME; details: read-out: Drug metabolism
How it was run: (§4)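 Microsomes incubated with appropriate cofactors for UGT; percent metabolism, n = 1.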

[21] = tested on: UGT; experiment: Drug metabolism assessed as UGT-mediated compound glucuronidation in human liver microsomes; type: ADME; details: read-out: Drug metabolism; how it was run: as §4
[22] = tested on: Hepatocyte; experiment: Drug metabolism in human hepatocytes assessed as sulfation by LC/MS/MS analysis; type: ADME, cell-based
[23] = tested on: Hepatocyte; experiment: Drug metabolism in rat hepatocytes assessed as glucuronidation by LC/MS/MS analysis; type: ADME, cell-based

T1 sequence (P42261 whole entry, canonical isoform): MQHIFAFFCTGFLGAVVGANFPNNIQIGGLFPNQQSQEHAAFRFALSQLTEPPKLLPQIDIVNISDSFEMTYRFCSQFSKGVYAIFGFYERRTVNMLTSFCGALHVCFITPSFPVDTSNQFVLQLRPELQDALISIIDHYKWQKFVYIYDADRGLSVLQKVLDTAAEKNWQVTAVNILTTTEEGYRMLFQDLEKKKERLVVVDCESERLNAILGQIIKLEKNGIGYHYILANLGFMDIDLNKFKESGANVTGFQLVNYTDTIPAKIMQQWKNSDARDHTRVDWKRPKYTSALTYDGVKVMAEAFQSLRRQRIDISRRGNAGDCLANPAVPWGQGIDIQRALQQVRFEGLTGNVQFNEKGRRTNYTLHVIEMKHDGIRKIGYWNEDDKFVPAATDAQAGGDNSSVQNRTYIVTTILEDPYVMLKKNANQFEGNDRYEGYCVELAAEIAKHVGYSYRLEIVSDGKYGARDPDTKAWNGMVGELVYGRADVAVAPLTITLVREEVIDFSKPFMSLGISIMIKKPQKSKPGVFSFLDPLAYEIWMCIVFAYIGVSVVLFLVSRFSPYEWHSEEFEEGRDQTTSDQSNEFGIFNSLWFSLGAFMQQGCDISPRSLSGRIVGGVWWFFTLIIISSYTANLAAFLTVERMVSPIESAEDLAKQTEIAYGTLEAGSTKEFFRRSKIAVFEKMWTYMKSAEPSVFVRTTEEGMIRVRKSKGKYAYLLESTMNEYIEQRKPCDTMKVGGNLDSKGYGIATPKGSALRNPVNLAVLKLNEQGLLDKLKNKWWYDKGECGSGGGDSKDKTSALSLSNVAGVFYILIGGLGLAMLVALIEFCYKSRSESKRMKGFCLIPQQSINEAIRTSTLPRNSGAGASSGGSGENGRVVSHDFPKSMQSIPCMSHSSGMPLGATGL

Compound	IC50 [1] [µM]	IC50 [2] [µM]	IC50 [3] [µM]	clearance [4] [mL/min/kg]	IC50 [5] [µM]	further results
CN(c1ccc2[nH]ncc2c1)c1ccn(-c2ccccn2)n1	> 83.3	0.23	0.353	61.3	> 83.3	
C[C@@H](c1ccc2[nH]c(=O)sc2c1)c1ccn(-c2ccccn2)n1	83.3	> 10	0.0509	99	9.26	Activity [6]: < 15%
CC(c1ccc2[nH]c(=O)sc2c1)c1ccn(-c2ccccn2)n1 (racemic)	83.3	8.68	0.122	115	83.3	Drug metabolism [7]: metabolite_detected; Drug metabolism [8]: metabolite_detected; Activity [6]: < 15%; Drug metabolism [9]: metabolite_detected; Drug metabolism [10]: metabolite_detected
Cn1ccc(CN(c2ccc3[nH]ncc3c2)c2nc(-c3ccccn3)cs2)n1	83.3	> 10	0.0539		83.3	Activity [6]: < 15%
N#Cc1ccccc1-c1cc(-c2ccccn2)cn(-c2ccccc2)c1=O [PERAMPANEL]	0.485		1.18		6.51	IC50 [11]: 0.243 µM; IC50 [12]: 0.623 µM; ED50 [13]: 10.6 mg/kg; Activity [14]: Toxic; Ratio TD50/ED50 [15]: 0.4
CN(c1ccc2[nH]ncc2c1)c1nc(-c2ccccn2)cs1	> 83.3	0.222	0.147	71.5	> 83.3	AUC [16]: 52300 ng·h/mL; Cmax [17]: 1930 ng/mL; Cmax [18]: 3740 ng/mL; AUC [19]: 3150 ng·h/mL
C[C@H](c1ccc2[nH]c(=O)sc2c1)c1ccn(-c2ccc(OCCO)cn2)n1	9.26		1.79		9.26	
C[C@@H](c1ccc2[nH]c(=O)sc2c1)c1ccn(-c2ccc(CCO)cn2)n1	25.7		0.0616	16.3	83.3	
C[C@H](c1ccc2[nH]c(=O)sc2c1)c1ccn(-c2ccccn2)n1	83.3	4.67	0.615	144	9.26	Activity [6]: < 15%
C[C@H](c1ccc2[nH]c(=O)sc2c1)c1ccn(-c2ccc(CCO)cn2)n1	9.26		2.82		9.26	
CN(c1ccc2[nH]c(=O)sc2c1)c1nc(-c2ccccn2)cs1	> 83.3	0.36	0.07	96.6	> 83.3	
CCOCCN(c1ccc2[nH]c(=O)sc2c1)c1nc(-c2ccccn2)cs1			0.022			
C[C@@H](c1ccc2[nH]c(=O)sc2c1)c1ccn(-c2ccc(CCC(C)(C)O)cn2)n1	9.26		0.16	6	9.26	
C[C@@H](c1ccc2[nH]c(=O)sc2c1)c1ccn(-c2ccc(F)cn2)n1	83.3		0.0536	42.2	83.3	
CN(c1ccc(O)cc1)c1nc(-c2ccccn2)cs1	> 83.3		2.97	234	> 83.3	metabolised [20]: 99%; IC50 [11]: > 83.3 µM; metabolised [21]: 33%; IC50 [12]: > 83.3 µM; Drug metabolism [22]: metabolite_detected; Drug metabolism [23]: metabolite_detected
